≈ marks a conversion by molar mass, not a printed value. Calls of active or inactive are those of the source. The rule behind the calls is not given here.
Columns and labels:
[1] = Metabolic stability in human microsomes assessed as half life; type: ADME, Microsome
NaV1.5 [2] = biological target: T1, NaV1.5 (Homo sapiens, UniProt Q14524); experiment: Inhibition of human NaV1.5 expressed in HEK293 cells assessed as inhibition of peak sodium current measured at frequency 3 Hz at -20 mV resting membrane potential at 3 uM by electrophysiology assay relative to control; type: cell-based; settings: HEK293 cells expressing human NaV1.5
[3] = Inhibition of late sodium current channel (unknown origin) at 25 Hz frequency by whole cell patch clamp technique; settings: Homo sapiens
NaV1.1 = NaV1.1 (Homo sapiens, UniProt P35498); experiment: Inhibition of NaV1.1 (unknown origin) expressed in cells assessed as inhibition of peak INa current at 10 uM at 25 Hz frequency by whole-cell patch clamp method relative to control; type: cell-based; settings: cells expressing NaV1.1
How it was run: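 Whole-cell manual patch clamp on non-cardiac NaV1.x channels, run at room temperature. Series resistance was compensated 90% so the command potential was reached within microseconds.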

[4] = Metabolic stability in dog microsomes assessed as half life; type: ADME, Canis lupus familiaris, Microsome
Oryctolagus cuniculus [5] = species: Oryctolagus cuniculus; experiment: Cardioprotective activity in New Zealand White rabbit heart assessed as reversal of ATX-II induced late sodium current prolongation in change in duration of monophasic action potential at 90 percent repolarization at 1 uM by electrocardiographic analysis relative to control; type: functional
[6] = Metabolic stability in rat microsomes assessed as half life; type: ADME, Microsome
Homo sapiens [7] = species: Homo sapiens; experiment: Inhibition of late sodium current channel (unknown origin) at 1 uM at 25 Hz frequency by whole cell patch clamp technique relative to control
NaV1.5 [8] = biological target: T1, NaV1.5; experiment: Inhibition of human NaV1.5 expressed in HEK293 cells assessed as inhibition of peak sodium current measured at frequency 3 Hz at -120 mV resting membrane potential at 0.3 uM by electrophysiology assay relative to control; settings: HEK293 cells expressing human NaV1.5
[9] = Ratio of drug concentration in brain to plasma of coronary artery occlusion-induced ischemia-reperfusion injury rabbit model intravenously administered with compound for 30 mins measured by LC-MS/MS analysis; type: ADME, Oryctolagus cuniculus; settings: brain and plasma, iv, read-out: BPR
[10] = Solubility of compound in water; type: physicochemical
[11] = Inhibition of peak sodium current (unknown origin) by manual patch clamp method; design: species or system Homo sapiens
[12] = biological target: Sodium channel protein type 1 subunit alpha (Homo sapiens, UniProt P35498); experiment: Inhibition of peak NaV1.1 (unknown origin) at 10 uM at 10 Hz frequency by manual patch clamp technique
How it was run: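 Whole-cell manual patch clamp at room temperature, with series resistance compensated 90%.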

Oryctolagus cuniculus [13] = experiment: (§1) Cardioprotective activity in New Zealand rabbit model of LAD coronary artery occlusion-induced ischemia-reperfusion injury assessed as inhibition of ST segment elevation intravenously administered with compound for 30 mins followed by induction of ischemia for 15 mins and subsequent reperfusion for 15 mins by electrocardiographic analysis; type: functional
Oryctolagus cuniculus [14] = species: Oryctolagus cuniculus; experiment: Cardioprotective activity in New Zealand rabbit heart assessed as reversal of ATX-II induced late sodium current increase in QT interval by electrocardiographic analysis; type: functional
Oryctolagus cuniculus [15] = species: Oryctolagus cuniculus; experiment: as §1, with “at 12 uM” for “intravenously administered with compound”; type: functional; settings: 1 h, time 60 min
Oryctolagus cuniculus [16] = species: Oryctolagus cuniculus; experiment: Cardioprotective activity in rabbit assessed as decrease in chemically-induced Torsades des Pointes at 14 uM by electrocardiographic analysis; type: functional; design: scale not given: the % may be the effect or the level left
Oryctolagus cuniculus [17] = species: Oryctolagus cuniculus; experiment: Cardioprotective activity in New Zealand White rabbit heart assessed as reversal of ATX-II induced late sodium current prolongation in change in duration of monophasic action potential at 90 percent repolarization by electrocardiographic analysis relative to control; type: functional, tissue-based
Homo sapiens [18] = species: Homo sapiens; experiment: Inhibition of L-type calcium channel (unknown origin)
NaV1.5 [19] = biological target: T1, NaV1.5; experiment: Inhibition of human NaV1.5 expressed in HEK293 cells assessed as inhibition of peak sodium current measured at frequency 3 Hz at -20 mV resting membrane potential at 1 uM by electrophysiology assay relative to control; type: cell-based; settings: HEK293 cells expressing human NaV1.5
[20] = Toxicity in rabbit model of left circumflex artery ligation-induced ischemia assessed as increase in VT-VF at 1 mg/kg by electrocardiographic analysis; type: organism-based, Oryctolagus cuniculus; settings: in vivo
[21] = Toxicity in rabbit model of left circumflex artery ligation-induced ischemia assessed as animal death at 1 mg/kg; type: organism-based, Oryctolagus cuniculus; settings: in vivo
Oryctolagus cuniculus [22] = species: Oryctolagus cuniculus; experiment: as §1, with “at 0.28 uM” for “intravenously administered with compound”; type: functional; design: scale not given: the % may be the effect or the level left; settings: time 60 min, 1 h
[23] = Toxicity in New Zealand rabbit model of LAD coronary artery occlusion-induced ischemia-reperfusion injury assessed as effect on blood pressure at 0.28 to 0.52 uM; design: species or system Oryctolagus cuniculus; settings: in vivo, dose 0.28-0.52 µM
Oryctolagus cuniculus [24] = species: Oryctolagus cuniculus; experiment: as §1, with “at 0.52 uM” for “intravenously administered with compound”; type: functional; design: scale not given: the % may be the effect or the level left; settings: time 60 min, 1 h
[25] = Toxicity in New Zealand rabbit model of LAD coronary artery occlusion-induced ischemia-reperfusion injury assessed as effect on heart rate at 0.28 to 0.52 uM; design: species or system Oryctolagus cuniculus; settings: in vivo, dose 0.28-0.52 µM
[26] = Toxicity in New Zealand rabbit model of LAD coronary artery occlusion-induced ischemia-reperfusion injury assessed as effect on ECG interval at 0.28 to 0.52 uM; design: species or system Oryctolagus cuniculus; settings: in vivo, dose 0.28-0.52 µM

T1 sequence (Q14524 whole entry): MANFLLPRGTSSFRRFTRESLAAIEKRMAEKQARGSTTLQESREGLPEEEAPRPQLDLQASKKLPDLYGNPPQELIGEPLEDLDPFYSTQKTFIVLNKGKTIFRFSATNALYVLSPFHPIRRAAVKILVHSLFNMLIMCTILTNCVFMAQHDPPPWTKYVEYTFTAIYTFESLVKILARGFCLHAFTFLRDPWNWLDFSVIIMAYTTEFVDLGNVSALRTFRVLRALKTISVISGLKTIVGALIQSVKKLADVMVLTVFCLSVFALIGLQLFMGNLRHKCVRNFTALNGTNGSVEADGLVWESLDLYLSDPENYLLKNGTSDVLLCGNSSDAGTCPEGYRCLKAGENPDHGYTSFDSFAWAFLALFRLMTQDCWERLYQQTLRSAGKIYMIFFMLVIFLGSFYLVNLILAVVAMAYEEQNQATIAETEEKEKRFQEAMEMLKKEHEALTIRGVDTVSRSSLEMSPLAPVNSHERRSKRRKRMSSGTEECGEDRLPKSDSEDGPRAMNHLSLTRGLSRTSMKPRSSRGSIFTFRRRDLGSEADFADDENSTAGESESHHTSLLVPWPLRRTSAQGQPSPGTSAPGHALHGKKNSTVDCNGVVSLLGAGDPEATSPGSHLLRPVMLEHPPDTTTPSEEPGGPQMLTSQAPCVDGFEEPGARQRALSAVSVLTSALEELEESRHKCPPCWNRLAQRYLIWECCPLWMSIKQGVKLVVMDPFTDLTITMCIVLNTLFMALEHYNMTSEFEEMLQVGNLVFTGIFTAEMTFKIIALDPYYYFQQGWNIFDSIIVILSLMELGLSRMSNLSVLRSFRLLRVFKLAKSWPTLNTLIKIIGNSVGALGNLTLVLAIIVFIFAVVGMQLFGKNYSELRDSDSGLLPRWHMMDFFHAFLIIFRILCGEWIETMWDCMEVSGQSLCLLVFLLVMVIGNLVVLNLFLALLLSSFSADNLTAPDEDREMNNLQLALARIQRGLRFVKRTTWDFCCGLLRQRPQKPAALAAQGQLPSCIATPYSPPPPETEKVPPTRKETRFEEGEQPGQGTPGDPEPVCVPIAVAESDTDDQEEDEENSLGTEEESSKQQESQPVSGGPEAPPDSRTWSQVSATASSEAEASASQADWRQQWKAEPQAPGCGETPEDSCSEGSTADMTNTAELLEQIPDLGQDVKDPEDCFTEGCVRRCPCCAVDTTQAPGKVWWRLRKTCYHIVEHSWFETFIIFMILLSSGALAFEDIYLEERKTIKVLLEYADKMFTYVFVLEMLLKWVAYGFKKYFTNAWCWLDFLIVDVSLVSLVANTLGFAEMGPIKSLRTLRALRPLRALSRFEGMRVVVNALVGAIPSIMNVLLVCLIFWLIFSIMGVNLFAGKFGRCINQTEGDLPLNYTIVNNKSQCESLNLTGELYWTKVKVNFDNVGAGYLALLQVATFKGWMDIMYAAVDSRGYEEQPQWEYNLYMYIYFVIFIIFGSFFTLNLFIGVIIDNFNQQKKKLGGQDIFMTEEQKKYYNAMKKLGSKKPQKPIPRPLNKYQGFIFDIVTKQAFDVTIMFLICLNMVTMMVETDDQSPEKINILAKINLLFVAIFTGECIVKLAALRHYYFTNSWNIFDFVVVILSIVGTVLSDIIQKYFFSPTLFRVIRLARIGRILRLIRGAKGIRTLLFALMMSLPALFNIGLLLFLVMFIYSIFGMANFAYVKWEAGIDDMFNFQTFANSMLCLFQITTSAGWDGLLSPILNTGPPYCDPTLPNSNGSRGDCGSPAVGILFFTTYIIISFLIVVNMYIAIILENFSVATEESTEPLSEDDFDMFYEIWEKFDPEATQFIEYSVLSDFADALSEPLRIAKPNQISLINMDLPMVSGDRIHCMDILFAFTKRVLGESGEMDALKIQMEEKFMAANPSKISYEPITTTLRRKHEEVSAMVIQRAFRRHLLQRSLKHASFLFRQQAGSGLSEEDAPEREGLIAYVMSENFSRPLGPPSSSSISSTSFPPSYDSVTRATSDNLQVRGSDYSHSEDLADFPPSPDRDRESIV

SMILES	half-life [1]	IC50 [3]	inhibition at 10 µM (NaV1.1)	half-life [4]	half-life [6]	inhibition (Homo sapiens [7])	further results
O=C1c2cc(-c3cccc(OC(F)(F)F)c3)ccc2OCCN1Cc1ncccn1	4.95 h	2.03 µM	18%	0.717 h	4.9 h	–	inhibition at 3 µM (NaV1.5 [2]): 3%; Activity (Oryctolagus cuniculus [5]): 29%
O=C1c2cc(-c3ccc(OC(F)(F)F)cc3)ccc2OCCN1CCc1ncccn1	0.467 h	1 µM	67%	1.55 h	0.467 h	–	inhibition at 3 µM (NaV1.5 [2]): 13%
COc1ccc(-c2ccc3c(c2)C(=O)N(Cc2ncccn2)CCO3)cc1	–	–	–	–	–	13%	–
O=C1c2cc(-c3ccc(Cl)cc3)ccc2OCCN1Cc1ncccn1	3.23 h	1.62 µM	31%	1.05 h	1.6 h	–	inhibition at 3 µM (NaV1.5 [2]): 17%; Activity (Oryctolagus cuniculus [5]): 68%
O=C1c2cc(-c3ccc(OC(F)(F)F)cc3F)ccc2OCCN1Cc1ncccn1	4.02 h	1.28 µM	35%	2.6 h	5.13 h	–	inhibition at 3 µM (NaV1.5 [2]): 37%; Activity (Oryctolagus cuniculus [5]): 39%
Nc1ccnc(CN2CCOc3ccc(-c4ccc(OC(F)(F)F)cc4)cc3C2=O)n1	–	2.48 µM	52%	–	–	–	inhibition at 3 µM (NaV1.5 [2]): 37%
O=C1c2cc(-c3ccc(OC(F)(F)F)cc3)ccc2OCCN1Cc1ncccc1F	2.48 h	0.16 µM	82%	3.23 h	1.48 h	–	inhibition at 0.3 µM (NaV1.5 [8]): 23%
Cc1noc(Cn2ncc3ccc(-c4ccc(OC(F)(F)F)cc4)cc3c2=O)n1	–	–	–	–	–	39%	Kp at 0.5 h [9]: 4.4
O=C1c2cc(-c3ccc(C(F)(F)F)cc3)ccc2CCN1Cc1ncccn1	5.07 h	2.07 µM	15%	5.33 h	5.9 h	–	solubility [10]: 28 µM (≈ 10.7 µg/mL); Activity (Oryctolagus cuniculus [5]): 25%
COc1ccccc1OCC(O)CN1CCN(CC(=O)Nc2c(C)cccc2C)CC1 (stereo unspecified) [RANOLAZINE]	–	–	–	–	–	–	IC50 [11]: 428 µM; inhibition (INH) [12]: Not Active; EC50 (Oryctolagus cuniculus [13]): 8 µM; Activity (Oryctolagus cuniculus [14]): Active; inhibition in vivo at 12 µM (Oryctolagus cuniculus [15]): 60%; Activity (Oryctolagus cuniculus [16]): 60%; IC50 (Oryctolagus cuniculus [17]): 16 µM; inhibition (Homo sapiens [18]): inactive
Cc1noc(Cn2cnc3ccc(-c4ccc(OC(F)(F)F)cc4)cc3c2=O)n1	–	–	–	–	–	48%	Kp at 0.5 h [9]: 15
COc1ccnc(CN2CCOc3ccc(-c4ccc(OC(F)(F)F)cc4)cc3C2=O)n1	6.58 h	0.97 µM	60%	1.45 h	4.52 h	–	inhibition at 1 µM (NaV1.5 [19]): 27%
O=C1c2cc(-c3cccc(C(F)(F)F)c3)ccc2OCCN1Cc1ncccn1	–	3.03 µM	–	–	–	–	–
O=C1c2cc(-c3ccccc3)ccc2OCCN1Cc1ncccn1	–	–	–	–	–	18%	–
O=C1c2cc(-c3ccccc3OC(F)(F)F)ccc2OCCN1Cc1ncccn1	–	–	–	–	–	26%	–
O=C1c2cc(-c3ccc(OC(F)(F)F)cc3)ccc2CCN1Cc1ncccn1	6.58 h	2.31 µM	23%	2.62 h	2.5 h	–	solubility [10]: 60 µM (≈ 24 µg/mL); Activity (Oryctolagus cuniculus [5]): 6%
CC(=O)Nc1ccnc(CN2CCOc3ccc(-c4ccc(OC(F)(F)F)cc4)cc3C2=O)n1	–	–	–	–	–	6%	–
O=C1c2cc(-c3ccc(OC(F)F)cc3)ccc2OCCN1Cc1ncccn1	–	–	–	–	–	13%	–
O=C1c2cc(-c3ccc(OC(F)(F)F)cc3)ccc2OCCN1Cc1ccccn1	2.5 h	0.5 µM	67%	2.78 h	1.15 h	–	solubility [10]: < 1 µM
CC(=O)Nc1cc(OC(F)(F)F)ccc1-c1ccc2c(c1)C(=O)N(Cc1ncccn1)CCO2	–	–	–	–	–	4%	–
O=C(NCC1CCCCN1)c1cc(OCC(F)(F)F)ccc1OCC(F)(F)F (stereo unspecified) [FLECAINIDE]	–	–	–	–	–	–	Activity [20]: Toxic; Activity [21]: Toxic
CS(=O)(=O)c1ccc(-c2ccc3c(c2)C(=O)N(Cc2ncccn2)CCO3)cc1	–	–	–	–	–	3%	–
O=c1c2cc(-c3ccc(C(F)(F)F)cc3)ccc2nnn1Cc1nnc(C2CC2)o1	–	–	–	–	–	51%	Kp at 0.5 h [9]: 0.86; EC50 (Oryctolagus cuniculus [13]): 0.97 µM
O=C1c2cc(-c3ccc(C(F)F)cc3)ccc2OCCN1Cc1ncccn1	–	–	–	–	–	17%	–
O=C1c2cc(-c3ccc(C(F)(F)F)cc3)ccc2OCCN1Cc1ncccn1	5.8 h	1.08 µM	60%	6.18 h	3.52 h	–	solubility [10]: 87 µM (≈ 34.7 µg/mL); Activity (Oryctolagus cuniculus [22]): 38%; EC50 (Oryctolagus cuniculus [13]): 0.3 µM; Activity (Oryctolagus cuniculus [13]; time 60.0 min): Dose-dependent effect; inhibition at 3 µM (NaV1.5 [2]): 27%; Activity [23]: Non-Toxic; Activity (Oryctolagus cuniculus [24]): 88%; Activity (Oryctolagus cuniculus [5]): 62%; Activity [25]: Non-Toxic; Activity [26]: Non-Toxic
O=C1c2cc(-c3ccc(Cl)c(F)c3)ccc2OCCN1Cc1ncccn1	5.5 h	1.61 µM	23%	1.92 h	1.63 h	–	inhibition at 1 µM (NaV1.5 [19]): 8%; Activity (Oryctolagus cuniculus [5]): 58%
O=C1c2cc(-c3ccc(OC(F)(F)F)c(Cl)c3)ccc2OCCN1Cc1ncccn1	6.55 h	0.77 µM	33%	–	5.63 h	–	inhibition at 3 µM (NaV1.5 [2]): 15%; Activity (Oryctolagus cuniculus [5]): 23%
